Test results published in ChEMBL document CHEMBL4346662, “Synthesis of novel 7-azaindole derivatives containing pyridin-3-ylmethyl dithiocarbamate moiety as potent PKM2 activators and PKM2 nucleus translocation inhibitors” (Eur J Med Chem, 2019).
Activity calls are given as the source filed them. The calls are words filed in the database; no cut-off is given here.

Legend:
Pyruvate kinase PKM [1] = molecular target: T1, Pyruvate kinase PKM (Homo sapiens, UniProt P14618); assay: Activation of human recombinant His-tagged PKM2 expressed in Escherichia coli using PEP as substrate measured at 30 sec between 3 and 6 mins in presence of […] by fluorescent pyruvate kinase-lactate dehydrogenase coupled assay; conditions: read-out: AC50
How it was run: (§1)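 Pyruvate kinase activity read by fluorescent pyruvate kinase–lactate dehydrogenase coupled assay; AC50 and maximal activation are means of at least two determinations.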
Target sequence in this assay (P14618 whole entry): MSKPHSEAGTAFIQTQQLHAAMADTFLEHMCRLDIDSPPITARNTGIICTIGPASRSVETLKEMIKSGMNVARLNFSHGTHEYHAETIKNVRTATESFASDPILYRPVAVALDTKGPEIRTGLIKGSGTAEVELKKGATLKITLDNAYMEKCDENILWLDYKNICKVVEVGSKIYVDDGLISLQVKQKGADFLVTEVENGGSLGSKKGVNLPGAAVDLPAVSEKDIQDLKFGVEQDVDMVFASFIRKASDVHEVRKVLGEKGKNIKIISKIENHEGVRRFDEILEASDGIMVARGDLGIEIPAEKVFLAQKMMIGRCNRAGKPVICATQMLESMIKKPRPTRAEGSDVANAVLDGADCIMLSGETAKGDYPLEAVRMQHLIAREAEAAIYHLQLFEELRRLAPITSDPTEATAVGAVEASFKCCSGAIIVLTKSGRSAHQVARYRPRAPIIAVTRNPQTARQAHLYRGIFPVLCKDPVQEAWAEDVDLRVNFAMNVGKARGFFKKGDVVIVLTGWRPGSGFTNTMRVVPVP

Pyruvate kinase PKM [2] = molecular target: T1, Pyruvate kinase PKM; assay: Activation of human recombinant His-tagged PKM2 expressed in Escherichia coli assessed as maximal activity using PEP as substrate measured at 30 sec between 3 and 6 mins in presence of […] by fluorescent pyruvate kinase-lactate dehydrogenase coupled assay relative to control; how it was run: as §1
Target sequence in this assay (P14618 2-531 limits assumed): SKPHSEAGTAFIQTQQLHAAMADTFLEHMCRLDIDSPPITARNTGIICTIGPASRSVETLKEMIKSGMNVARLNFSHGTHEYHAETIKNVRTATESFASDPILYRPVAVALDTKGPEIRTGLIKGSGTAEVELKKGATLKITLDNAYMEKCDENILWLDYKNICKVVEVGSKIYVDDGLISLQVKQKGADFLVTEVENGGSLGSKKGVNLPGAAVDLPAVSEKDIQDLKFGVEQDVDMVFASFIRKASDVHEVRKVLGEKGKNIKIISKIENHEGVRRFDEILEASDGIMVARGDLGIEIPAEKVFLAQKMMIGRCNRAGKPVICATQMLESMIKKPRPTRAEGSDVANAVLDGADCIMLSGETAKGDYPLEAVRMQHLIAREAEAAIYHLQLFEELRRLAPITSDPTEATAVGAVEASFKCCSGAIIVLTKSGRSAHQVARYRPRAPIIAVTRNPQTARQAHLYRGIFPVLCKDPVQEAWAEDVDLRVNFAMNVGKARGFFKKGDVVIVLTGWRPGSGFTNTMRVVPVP

NCI-H1299 = assay: Antiproliferative activity against human H1299 cells assessed as reduction in cell growth incubated for 72 hrs by CellTiter-Glo assay; assay type: functional, cell-based; conditions: NCI-H1299, 72 h
How it was run: (§2)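 Cells (H1299 in RPMI 1640; HCT116 and A375 in DMEM; 10% FBS, 37 °C, 5% CO2) plated at 2000 per well, left 24 h, then exposed to ten concentrations or DMSO for 72 h. CellTiter-Glo added, 30 min at room temperature in dark, luminescence read. IC50 fitted from triplicate experiments.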

HCT-116 = assay: Antiproliferative activity against human HCT116 cells assessed as reduction in cell growth incubated for 72 hrs by CellTiter-Glo assay; assay type: functional, cell-based; conditions: HCT-116, 72 h; how it was run: as §2
A-375 [3] = assay: Antiproliferative activity against human A375 cells assessed as reduction in cell growth incubated for 72 hrs by CellTiter-Glo assay; assay type: functional, cell-based; conditions: A-375, 72 h; how it was run: as §2
[4] = Cytotoxicity against human HELF cells assessed as reduction in cell viability incubated for 72 hrs by CellTiter-Glo assay; assay type: cell-based
C2C12 = assay: Cytotoxicity against mouse C2C12 cells assessed as reduction in cell viability incubated for 72 hrs by CellTiter-Glo assay; assay type: cell-based; conditions: C2C12, 72 h
[5] = Cytotoxicity against mouse C2C12 cells assessed as reduction in cell viability at 20 uM incubated for 72 hrs by CellTiter-Glo assay relative to control; assay type: cell-based; conditions: read-out: INH
[6] = molecular target: Serine/threonine-protein kinase B-raf (Homo sapiens) (UniProt P15056); assay: Inhibition of B-raf (unknown origin) at 10 uM
Sequence of Serine/threonine-protein kinase B-raf (Homo sapiens) (P15056 whole entry): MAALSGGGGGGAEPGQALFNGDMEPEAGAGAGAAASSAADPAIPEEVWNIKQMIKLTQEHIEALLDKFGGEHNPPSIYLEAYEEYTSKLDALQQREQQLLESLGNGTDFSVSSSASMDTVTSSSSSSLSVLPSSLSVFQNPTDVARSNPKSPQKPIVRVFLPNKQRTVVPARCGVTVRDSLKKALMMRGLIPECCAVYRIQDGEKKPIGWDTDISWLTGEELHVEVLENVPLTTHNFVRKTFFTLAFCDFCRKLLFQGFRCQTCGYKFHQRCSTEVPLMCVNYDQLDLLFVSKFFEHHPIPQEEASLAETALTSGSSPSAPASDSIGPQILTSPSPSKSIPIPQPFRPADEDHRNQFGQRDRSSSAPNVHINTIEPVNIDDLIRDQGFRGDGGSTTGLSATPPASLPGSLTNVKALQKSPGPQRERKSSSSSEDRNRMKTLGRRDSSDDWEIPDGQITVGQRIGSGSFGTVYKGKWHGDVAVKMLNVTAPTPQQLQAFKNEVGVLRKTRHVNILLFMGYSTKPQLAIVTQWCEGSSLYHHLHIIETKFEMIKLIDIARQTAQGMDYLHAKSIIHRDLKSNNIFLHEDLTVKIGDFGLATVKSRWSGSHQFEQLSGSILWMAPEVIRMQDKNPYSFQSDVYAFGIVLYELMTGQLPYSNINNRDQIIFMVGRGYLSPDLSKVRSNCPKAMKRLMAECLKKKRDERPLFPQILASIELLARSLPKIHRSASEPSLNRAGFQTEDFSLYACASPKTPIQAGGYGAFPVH
How it was run: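 B-raf tested by single-point binding at 10 μM.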

A-375 [7] = assay: Antitumor activity in human A375 cells xenografted in BALB/C mouse assessed as reduction in tumor volume at 50 mg/kg, po bid for 14 days measured on day 22; assay type: functional, organism-based
How it was run: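 Male BALB/c athymic nude mice, six weeks old, 18–20 g, inoculated subcutaneously with A375 cells (5×10^7 cells/mL in DMEM, 0.2 mL). At 100–300 mm³ (7 days), randomized, n = 6 per group, dosed orally bid for 14 days; vehicle 0.5% CMCNa. Tumor volume ((width)²×length/2) and body weight measured 2–3 times weekly; tumors excised and weighed at day 22.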

Homo sapiens = species on record: Homo sapiens; assay: Inhibition of nuclear translocation of PKM2 in human A375 cells assessed as retardation of in nuclear accumulation of PKM2 at 1 to 4 uM incubated for 24 hrs by Hoechst staining-based immunofluorescent microscopic analysis; assay type: cell-based
How it was run: (§3)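 A375 cells seeded at 60% per well, grown 24 h at 37 °C, then treated with three concentrations, DMSO or NZT for 24 h (12 h in a separate run). Fixed 10 min in 3% PFA/0.1% glutaraldehyde, blocked overnight at 4 °C (3% BSA, 0.2% Triton X-100), stained with rabbit anti-PKM2 2 h, then secondary plus Hoechst 33258 1 h. Imaged on Operetta high content system; cytoplasmic fluorescence intensity quantified.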

Pyruvate kinase PKM [8] = molecular target: T1, Pyruvate kinase PKM; assay: Inhibition of nuclear translocation of PKM2 in human A375 cells assessed as retardation of in nuclear accumulation of PKM2 at 1 to 4 uM incubated for 12 hrs by Hoechst staining-based immunofluorescent microscopic analysis; assay type: cell-based; how it was run: as §3
Target sequence in this assay (P14618 2-531 limits assumed): as the sequence (P14618 2-531 limits assumed) above

A-375 [9] = assay: Induction of apoptosis in human A375 cells assessed as apoptotic cells at 1 to 4 uM incubated for 24 hrs by AnnexinV-FITC/propidium iodide staining-based flow cytometric analysis relative to control; assay type: functional, cell-based
How it was run: (§4)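 A375 cells seeded at 6×10^5 per well, grown 24 h, then given fresh medium with compound for 24 h. Harvested by trypsinization, washed twice in ice-cold PBS, stained with Annexin V-FITC/PI and analysed by flow cytometry. Annexin V+/PI− scored early, Annexin V+/PI+ late apoptotic, double-negative live.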

A-375 [10] = assay: Induction of autophagy in human A375 cells assessed as increase in LC3-1 to LC3-2 transition at 1 to 4 uM incubated for 24 hrs by immunoflourescence assay; assay type: functional, cell-based
How it was run: (§5)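 A375 cells seeded at 60% per well, then treated with compound or DMSO for 24 h. Fixed in 3% PFA/0.1% glutaraldehyde, blocked overnight at 4 °C, immunostained with rabbit anti-LC3B plus Hoechst 33258. High content imaging quantified cytoplasmic LC3B intensity and LC3B spot area.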

A-375 [11] = assay: Anti-migration activity against human A375 cells assessed as inhibition of cell migration speed incubated for 24 hrs; assay type: functional, cell-based
How it was run: (§6)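 A375 cells seeded at 60% per well, grown 24 h, then given six concentrations or DMSO. Migration speed and accumulated distance tracked in real time by live-cell high content imaging (Operetta) over 24 h. Data from triplicate experiments.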

A-375 [12] = assay: Inhibition of nuclear translocation of PKM2 in human A375 cells assessed as cell death of PKM2 at 4 uM incubated for 24 hrs by Hoechst staining-based fluorescent microscopic analysis; assay type: functional
A-375 [13] = assay: Anti-migration activity against human A375 cells assessed as inhibition of cell migration distance incubated for 24 hrs; assay type: functional, cell-based; how it was run: as §6
[14] = Cytotoxicity against human HELF cells assessed as reduction in cell viability at 20 uM incubated for 72 hrs by CellTiter-Glo assay relative to control; assay type: cell-based; conditions: read-out: INH
A-375 [15] = assay: Cytotoxicity in human A375 cells assessed as reduction in cel viability at 4 uM incubated for 24 hrs; assay type: functional, cell-based
A-375 [16] = assay: Induction of autophagy in human A375 cells assessed as increase inLC3B spot area at 1 to 4 uM incubated for 24 hrs by immunoflourescence assay; assay type: functional, cell-based; how it was run: as §5
A-375 [17] = assay: Induction of apoptosis in human A375 cells assessed as viable cells level at 1 uM incubated for 24 hrs by AnnexinV-FITC/propidium iodide staining-based flow cytometric analysis (reference value: 89.51%); assay type: functional; how it was run: as §4
A-375 [18] = assay: Induction of apoptosis in human A375 cells assessed as early apoptotic cells level at 1 uM incubated for 24 hrs by AnnexinV-FITC/propidium iodide staining-based flow cytometric analysis (reference value: 2.89%); assay type: functional; how it was run: as §4
A-375 [19] = assay: Induction of apoptosis in human A375 cells assessed as late apoptotic cells level at 1 uM incubated for 24 hrs by AnnexinV-FITC/propidium iodide staining-based flow cytometric analysis (reference value: 6.64%); assay type: functional; how it was run: as §4
A-375 [20] = assay: Induction of apoptosis in human A375 cells assessed as necrotic cells level at 1 uM incubated for 24 hrs by AnnexinV-FITC/propidium iodide staining-based flow cytometric analysis (reference value: 0.96%); assay type: functional; how it was run: as §4
A-375 [21] = assay: Induction of apoptosis in human A375 cells assessed as viable cells level at 2 uM incubated for 24 hrs by AnnexinV-FITC/propidium iodide staining-based flow cytometric analysis (reference value: 89.51%); assay type: functional; how it was run: as §4
A-375 [22] = assay: Induction of apoptosis in human A375 cells assessed as early apoptotic cells level at 2 uM incubated for 24 hrs by AnnexinV-FITC/propidium iodide staining-based flow cytometric analysis (reference value: 2.89%); assay type: functional; how it was run: as §4
A-375 [23] = assay: Induction of apoptosis in human A375 cells assessed as late apoptotic cells level at 2 uM incubated for 24 hrs by AnnexinV-FITC/propidium iodide staining-based flow cytometric analysis (reference value: 6.64%); assay type: functional; how it was run: as §4
A-375 [24] = assay: Induction of apoptosis in human A375 cells assessed as necrotic cells level at 2 uM incubated for 24 hrs by AnnexinV-FITC/propidium iodide staining-based flow cytometric analysis (reference value: 0.96%); assay type: functional; how it was run: as §4
A-375 [25] = assay: Induction of apoptosis in human A375 cells assessed as viable cells level at 4 uM incubated for 24 hrs by AnnexinV-FITC/propidium iodide staining-based flow cytometric analysis (reference value: 89.51%); assay type: functional; how it was run: as §4
A-375 [26] = assay: Induction of apoptosis in human A375 cells assessed as early apoptotic cells level at 4 uM incubated for 24 hrs by AnnexinV-FITC/propidium iodide staining-based flow cytometric analysis (reference value: 2.89%); assay type: functional; how it was run: as §4
A-375 [27] = assay: Induction of apoptosis in human A375 cells assessed as late apoptotic cells level at 4 uM incubated for 24 hrs by AnnexinV-FITC/propidium iodide staining-based flow cytometric analysis (reference value: 6.64%); assay type: functional; how it was run: as §4
A-375 [28] = assay: Induction of apoptosis in human A375 cells assessed as necrotic cells level at 4 uM incubated for 24 hrs by AnnexinV-FITC/propidium iodide staining-based flow cytometric analysis (reference value: 0.96%); assay type: functional; how it was run: as §4
[29] = Toxicity in BALB/C mouse xenografted with human A375 cells assessed as reduction in body weight at 50 mg/kg, po bid for 14 days measured on day 22; conditions: in vivo, 336 h

O=C(CCSC(=S)NCc1cccnc1)c1cn(CC(F)F)c2ncccc12
AC50 (Pyruvate kinase PKM [1]): 2670 nM
%max (Pyruvate kinase PKM [2]): 149%
IC50 (NCI-H1299): 2280 nM
IC50 (HCT-116): 710 nM
IC50 (A-375 [3]): 280 nM
IC50 [4]: > 20000 nM
IC50 (C2C12): > 20000 nM
cytotoxicity at 72 h, 20 µM [5]: 46%
inhibition [6]: 41%
Activity (A-375 [7]): Active
inhibition (Homo sapiens): Dose-dependent effect
Activity (Pyruvate kinase PKM [8]): Active
Activity (A-375 [9]): Dose-dependent effect
Activity (A-375 [10]): Dose-dependent effect
Activity (A-375 [11]): Dose-dependent effect
inhibition (A-375 [12]): Active
Activity (A-375 [13]): Dose-dependent effect
cytotoxicity at 72 h, 20 µM [14]: 10%
Activity (A-375 [15]): Active
Activity (A-375 [16]): Dose-dependent effect
Activity (A-375 [17]): 86.39%
Activity (A-375 [18]): 3.95%
Activity (A-375 [19]): 8.09%
Activity (A-375 [20]): 1.57%
Activity (A-375 [21]): 76.9%
Activity (A-375 [22]): 14.01%
Activity (A-375 [23]): 6.98%
Activity (A-375 [24]): 2.11%
Activity (A-375 [25]): 67.24%
Activity (A-375 [26]): 18.55%
Activity (A-375 [27]): 9.76%
Activity (A-375 [28]): 4.45%
Activity [29]: Non-Toxic
